According to ChEMBL document CHEMBL1137764, “Design, synthesis, antibacterial activity and physicochemical parameters of novel N-4-piperazinyl derivatives of norfloxacin” (Bioorg Med Chem, 2009):
Values after ≈ are worked out from the molar mass of the structure shown.

Columns and labels:
Pseudomonas aeruginosa [1] = experiment: Antimicrobial activity against Pseudomonas aeruginosa at 4 ug/ml after 24 hrs by agar diffusion technique; type: functional; details: read-out: DIZ
Method in brief: (§1)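 Strains came from a university microbiology department. Inocula were 10⁶ CFU/mL. Mueller-Hinton agar was seeded with culture, poured 3–4 mm thick, and 10 mm cups were bored. Compounds were dissolved in DMF (10 mg/mL stock), diluted, and the solution was placed in the cups. Plates were incubated at 37 °C overnight. Inhibition zone diameter (mm) was read at 24 h.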

Pseudomonas aeruginosa [2] = experiment: Antimicrobial activity against Pseudomonas aeruginosa at 16 ug/ml after 24 hrs by agar diffusion technique; type: functional; details: read-out: DIZ; method in brief: as §1
Pseudomonas aeruginosa [3] = experiment: Antimicrobial activity against Pseudomonas aeruginosa at 64 ug/ml after 24 hrs by agar diffusion technique; type: functional; details: read-out: DIZ; method in brief: as §1
Pseudomonas aeruginosa [4] = experiment: Antimicrobial activity against Pseudomonas aeruginosa at 128 ug/ml after 24 hrs by agar diffusion technique; type: functional; details: read-out: DIZ; method in brief: as §1
Pseudomonas aeruginosa [5] = experiment: Antimicrobial activity against Pseudomonas aeruginosa at 512 ug/ml after 24 hrs by agar diffusion technique; type: functional; details: read-out: DIZ; method in brief: as §1
Escherichia coli [6] = experiment: Antimicrobial activity against Escherichia coli at 4 ug/ml after 24 hrs by agar diffusion technique; type: functional; details: read-out: DIZ; method in brief: as §1
Escherichia coli [7] = experiment: Antimicrobial activity against Escherichia coli at 16 ug/ml after 24 hrs by agar diffusion technique; type: functional; details: read-out: DIZ; method in brief: as §1
Escherichia coli [8] = experiment: Antimicrobial activity against Escherichia coli at 64 ug/ml after 24 hrs by agar diffusion technique; type: functional; details: read-out: DIZ; method in brief: as §1
Escherichia coli [9] = experiment: Antimicrobial activity against Escherichia coli at 128 ug/ml after 24 hrs by agar diffusion technique; type: functional; details: read-out: DIZ; method in brief: as §1
Escherichia coli [10] = experiment: Antimicrobial activity against Escherichia coli at 512 ug/ml after 24 hrs by agar diffusion technique; type: functional; details: read-out: DIZ; method in brief: as §1
Klebsiella pneumoniae [11] = experiment: Antimicrobial activity against Klebsiella pneumoniae at 4 ug/ml after 24 hrs by agar diffusion technique; type: functional; details: read-out: DIZ; method in brief: as §1
Klebsiella pneumoniae [12] = experiment: Antimicrobial activity against Klebsiella pneumoniae at 16 ug/ml after 24 hrs by agar diffusion technique; type: functional; details: read-out: DIZ; method in brief: as §1
Klebsiella pneumoniae [13] = experiment: Antimicrobial activity against Klebsiella pneumoniae at 64 ug/ml after 24 hrs by agar diffusion technique; type: functional; details: read-out: DIZ; method in brief: as §1
Klebsiella pneumoniae [14] = experiment: Antimicrobial activity against Klebsiella pneumoniae at 128 ug/ml after 24 hrs by agar diffusion technique; type: functional; details: read-out: DIZ; method in brief: as §1
Klebsiella pneumoniae [15] = experiment: Antimicrobial activity against Klebsiella pneumoniae at 512 ug/ml after 24 hrs by agar diffusion technique; type: functional; details: read-out: DIZ; method in brief: as §1
Staphylococcus aureus [16] = experiment: Antimicrobial activity against Staphylococcus aureus at 4 ug/ml after 24 hrs by agar diffusion technique; type: functional; details: read-out: DIZ; method in brief: as §1
Staphylococcus aureus [17] = experiment: Antimicrobial activity against Staphylococcus aureus at 16 ug/ml after 24 hrs by agar diffusion technique; type: functional; details: read-out: DIZ; method in brief: as §1
Staphylococcus aureus [18] = experiment: Antimicrobial activity against Staphylococcus aureus at 64 ug/ml after 24 hrs by agar diffusion technique; type: functional; details: read-out: DIZ; method in brief: as §1
Staphylococcus aureus [19] = experiment: Antimicrobial activity against Staphylococcus aureus at 128 ug/ml after 24 hrs by agar diffusion technique; type: functional; details: read-out: DIZ; method in brief: as §1
Staphylococcus aureus [20] = experiment: Antimicrobial activity against Staphylococcus aureus at 512 ug/ml after 24 hrs by agar diffusion technique; type: functional; details: read-out: DIZ; method in brief: as §1
Pseudomonas aeruginosa [21] = experiment: Antimicrobial activity against Pseudomonas aeruginosa after 24 hrs by agar diffusion technique; type: functional; details: for MIC: Pseudomonas aeruginosa, 24 h
Method in brief: (§2)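 Agar cup diffusion on Mueller-Hinton agar seeded from 10⁶ CFU/mL suspensions, with 10 mm cups in a 3–4 mm layer. Compounds were in DMF (10 mg/mL stock) at several concentrations. Plates were incubated at 37 °C and zones measured after 24 h. MIC was taken as the intercept of the plot of log concentration against inhibition zone diameter.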

Escherichia coli [22] = experiment: Antimicrobial activity against Escherichia coli after 24 hrs by agar diffusion technique; type: functional; details: for MIC: Escherichia coli, 24 h; method in brief: as §2
Klebsiella pneumoniae [23] = experiment: Antimicrobial activity against Klebsiella pneumoniae after 24 hrs by agar diffusion technique; type: functional; details: for MIC: Klebsiella pneumoniae, 24 h; method in brief: as §2
Staphylococcus aureus [24] = experiment: Antimicrobial activity against Staphylococcus aureus after 24 hrs by agar diffusion technique; type: functional; details: for MIC: Staphylococcus aureus, 24 h; method in brief: as §2
[25] = Octanol-phosphate buffer partition coefficient, log D at pH 7.4 by spectrophotometry; type: physicochemical
Method in brief: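 Shake-flask method. A 0.2 mg/mL stock was diluted into pH 7.4 phosphate buffer and mixed with an equal volume of n-octanol, phases mutually presaturated and protected from light. Samples were vortexed 3 min, then shaken 5 h at 25 °C. Both phases were assayed by UV at 270–280 nm. D is the molar concentration ratio, octanol to aqueous.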

SMILES | zone of inhibition at 4 µg/mL (Pseudomonas aeruginosa [1]) [mm] | zone of inhibition at 16 µg/mL (Pseudomonas aeruginosa [2]) [mm] | zone of inhibition at 64 µg/mL (Pseudomonas aeruginosa [3]) [mm] | zone of inhibition at 128 µg/mL (Pseudomonas aeruginosa [4]) [mm] | zone of inhibition at 512 µg/mL (Pseudomonas aeruginosa [5]) [mm] | zone of inhibition at 4 µg/mL (Escherichia coli [6]) [mm] | zone of inhibition at 16 µg/mL (Escherichia coli [7]) [mm] | zone of inhibition at 64 µg/mL (Escherichia coli [8]) [mm] | zone of inhibition at 128 µg/mL (Escherichia coli [9]) [mm] | zone of inhibition at 512 µg/mL (Escherichia coli [10]) [mm] | zone of inhibition at 4 µg/mL (Klebsiella pneumoniae [11]) [mm] | zone of inhibition at 16 µg/mL (Klebsiella pneumoniae [12]) [mm] | zone of inhibition at 64 µg/mL (Klebsiella pneumoniae [13]) [mm] | zone of inhibition at 128 µg/mL (Klebsiella pneumoniae [14]) [mm] | zone of inhibition at 512 µg/mL (Klebsiella pneumoniae [15]) [mm] | zone of inhibition at 4 µg/mL (Staphylococcus aureus [16]) [mm] | zone of inhibition at 16 µg/mL (Staphylococcus aureus [17]) [mm] | zone of inhibition at 64 µg/mL (Staphylococcus aureus [18]) [mm] | zone of inhibition at 128 µg/mL (Staphylococcus aureus [19]) [mm] | zone of inhibition at 512 µg/mL (Staphylococcus aureus [20]) [mm] | further results
CCn1cc(C(=O)O)c(=O)c2cc(F)c(N3CCN(C=O)CC3)cc21 [4-N-FORMYL-1-PIPERAZINYL-NORFLOXACIN] | 0 | 2 | 7 | 13 | 13 | 2 | 2 | 2 | 4 | 13 | 0 | 0 | 0 | 0 | 8 | 7 | 8 | 8 | 15 | 12 | logMIC (Pseudomonas aeruginosa [21]): 0.78; MIC (Pseudomonas aeruginosa [21]): 6 µg/mL (≈ 17.3 µM); logMIC (Escherichia coli [22]): 1.04; MIC (Escherichia coli [22]): 11 µg/mL (≈ 31.7 µM); logMIC (Klebsiella pneumoniae [23]): 2.11; MIC (Klebsiella pneumoniae [23]): 128 µg/mL (≈ 369 µM); logMIC (Staphylococcus aureus [24]): 0; MIC (Staphylococcus aureus [24]): < 1 µg/mL; logD [25]: 0.087
CCn1cc(C(=O)O)c(=O)c2cc(F)c(N3CCNCC3)cc21 [NORFLOXACIN] | 0 | 2 | 5 | 15 | 20 | 0 | 0 | 4 | 6 | 19 | 0 | 0 | 5 | 8 | 12 | 0 | 0 | 0 | 3 | 20 | logMIC (Pseudomonas aeruginosa [21]): 0.95; MIC (Pseudomonas aeruginosa [21]): 9 µg/mL (≈ 28.2 µM); logMIC (Escherichia coli [22]): 1.45; MIC (Escherichia coli [22]): 14 µg/mL (≈ 43.8 µM); logMIC (Klebsiella pneumoniae [23]): 0; MIC (Klebsiella pneumoniae [23]): 8 µg/mL (≈ 25.1 µM); logMIC (Staphylococcus aureus [24]): 1.81; MIC (Staphylococcus aureus [24]): 64 µg/mL (≈ 200 µM); logD [25]: -0.41
